Data on eight compounds can be found in ChEMBL document CHEMBL1151799, “Trace amine-associated receptor 1 (TAAR1) is activated by amiodarone metabolites” (Bioorg Med Chem Lett, 2008).

Calls of active or inactive are those of the source. The calls are words filed in the database; no cut-off is given here.

Trace amine-associated receptor 1, sequence (Q923Y9 whole entry): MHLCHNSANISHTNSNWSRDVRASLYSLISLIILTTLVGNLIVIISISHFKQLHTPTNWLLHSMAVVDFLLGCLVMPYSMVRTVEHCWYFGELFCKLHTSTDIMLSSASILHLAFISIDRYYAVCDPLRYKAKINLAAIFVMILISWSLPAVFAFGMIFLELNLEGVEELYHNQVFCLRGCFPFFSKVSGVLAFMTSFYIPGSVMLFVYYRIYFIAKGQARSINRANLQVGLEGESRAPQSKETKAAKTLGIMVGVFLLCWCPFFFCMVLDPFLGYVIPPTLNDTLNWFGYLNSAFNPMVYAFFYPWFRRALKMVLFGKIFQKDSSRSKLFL

For one assay, the target named is Trace amine-associated receptor 1 (Rattus norvegicus) (UniProt Q923Y9). Nature of the assay: Antagonist activity at rat TAAR1 expressed in HEK293 cells assessed as intracellular cAMP level at 10 uM after 1 hr. It is filed as functional, cell-based. Summed up: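 Stably rTAAR1-transfected HEK293 cells were harvested in Krebs-Ringer-Hepes buffer and incubated in it with 133 µM IBMX, 1 h at 37 °C. Test compound at 10 µM was given in competition with the agonist T1AM at 33 nM. Intracellular cAMP was read. At least three separate experiments, each in triplicate.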
Trace amine-associated receptor 1 (Rattus norvegicus), sequence (Q923Y9 whole entry, the tested form may be a part): as the sequence (Q923Y9 whole entry) above
In general terms: Cyclic AMP is a second messenger, typically raised through Gs and lowered through Gi signalling.
Regarding `CCCCc1oc2ccccc2c1C(=O)c1ccc(OCCNCC)c(I)c1`, the outcome was inactive.

As to `CCCCc1oc2ccccc2c1C(=O)c1ccc(OCCN(CC)CC)c(I)c1`, the result was inactive.

For the compound `CCCCc1oc2ccccc2c1C(=O)c1ccc(OCCN(CC)CC)cc1`, the result was inactive.

For `CCCCc1oc2ccccc2c1C(=O)c1cc(I)c(OCCNCC)c(I)c1`, the result was inactive.

The target is the same in the next assay. Nature of the assay: Agonist activity at rat TAAR1 expressed in HEK293 cells assessed as intracellular cAMP level at <=10 uM after 1 hr. It counts as functional, cell-based. Summed up: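 HEK293 cells stably transfected with rTAAR1 (empty pcDNA3 vector cells as control) were harvested in Krebs-Ringer-Hepes buffer (KRH), then incubated in KRH with 133 µM IBMX plus test compound, forskolin (10 µM) or vehicle (DMSO) for 1 h at 37 °C. Intracellular cAMP was read. Tested at 10 µM or below. At least three separate experiments, each in triplicate.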
Regarding `CCCCc1oc2ccccc2c1C(=O)c1cc(I)c(OCCN)c(I)c1`, the result was Active.

`CCCCc1oc2ccccc2c1C(=O)c1ccc(OCCN)c(I)c1`: the outcome was Active.

On to `CCCCc1oc2ccccc2c1C(=O)c1ccc(OCCNCC)cc1`, for which the result was Active.

For the compound `CCCCc1oc2ccccc2c1C(=O)c1ccc(OCCN)cc1`, the result was Active.

Another assay deals with Trace amine-associated receptor 1 (Rattus norvegicus, UniProt Q923Y9). Description: Agonist activity at rat TAAR1 expressed in HEK293 cells assessed as intracellular cAMP level. It is filed as functional, cell-based. The gist of the method:
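HEK293 cells stably transfected with rat TAAR1, with empty pcDNA3 vector cells as control, were harvested in Krebs-Ringer-Hepes buffer. They were incubated in the same buffer with 133 µM IBMX plus test compound, 10 µM forskolin or DMSO vehicle for 1 h at 37 °C. Results are mean ± SEM of at least three separate experiments, each run in triplicate.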
By EC50 is commonly meant the concentration needed to bring the measured effect to its halfway point. In the case of `CCCCc1oc2ccccc2c1C(=O)c1cc(I)c(OCCN)c(I)c1`, the 50% effective concentration (EC50) was 1000 nM.
